# Screening data as filed in PubChem.
# Shown are actives, neighbours in structure and some others; about 4.6% of the full set was active somewhere.
# CHO parental Ca: ATP-evoked calcium signal inhibitors, parental CHO, primary screen, counter-screen for OX1R antagonist project, cell-based, fluorescence, Fluo-8 calcium dye. parental CHO-K1, ATP-induced calcium, Fluo-8 fluorescence. inhibition, % at 5.6 µM. actives 0.63% (n = 330,000). AID 463079, 2010;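 active = inhibition above that plate's mean sample inhibition plus 3 SD, cut at about 26% in these data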;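 note: 0% = ATP-challenged DMSO wells and 100% = DMSO wells without ATP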
#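 Test system: untransfected parental CHO cell line; also added: ATP stimulus; dosing: 5.6 µM, single dose; signal: calcium-sensitive Fluo-8 fluorescence; measure: percent inhibition of ATP-evoked calcium rise, normalized to controls; benchmarks: low control ATP plus DMSO, high control DMSO only; replication: one well per compound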
# TAAR1 antagonist: human TAAR1 antagonists, primary screen, Fluo-8 calcium fluorescence, CHO RD-HGA16 cells. Trace amine-associated receptor 1 (Homo sapiens), Q96RJ0. antagonist. inhibition, % at 3 µM. actives 1.5% (n = 360,000);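 active = inhibition above a per-plate cutoff, the mean inhibition of test compounds on that plate plus 3 SD, cut at about 49% in these data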;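 note: 0% = DMSO plus EC80 beta-PEA response and 100% = DMSO alone without agonist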
# Target sequence (Q96RJ0 whole entry, looked up): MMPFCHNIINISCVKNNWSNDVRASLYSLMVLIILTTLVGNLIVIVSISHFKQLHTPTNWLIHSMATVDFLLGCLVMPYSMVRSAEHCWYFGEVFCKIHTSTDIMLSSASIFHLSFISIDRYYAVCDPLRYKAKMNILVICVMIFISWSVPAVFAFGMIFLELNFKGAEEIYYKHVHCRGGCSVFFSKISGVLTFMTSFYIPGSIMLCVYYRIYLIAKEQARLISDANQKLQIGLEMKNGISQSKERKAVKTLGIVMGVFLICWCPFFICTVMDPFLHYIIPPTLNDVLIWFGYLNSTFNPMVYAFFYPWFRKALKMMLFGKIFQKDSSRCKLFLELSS
#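 System: RD-HGA16 CHO cells with stable hTAAR1 and Gα16 | Probe or stimulus: EC80 β-phenethylamine stimulus | Dosing: 3 µM, single point | Times: Dye loading 75 min at 37 °C, then 30 min room temperature | Measured by: Fluo-8 calcium-sensitive fluorescence | Read-out basis: % inhibition of agonist calcium response | Replicates: n of 1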
# GPR7 antagonist: GPR7 receptor antagonists, primary screen, cell-based, fluorescence, single concentration. Neuropeptides B/W receptor type 1 (Homo sapiens), P48145. GPR7-expressing cells, fluorescence antagonist assay. inhibition, % at 4.4 µM. actives 1.1% (n = 290,000); in the data active = inhibition above about 16%, passing the limit was not always enough;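 note: cells stimulated with the agonist NPW; 0% = agonist with vehicle and 100% = vehicle without agonist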
# Target sequence (P48145 whole entry, looked up): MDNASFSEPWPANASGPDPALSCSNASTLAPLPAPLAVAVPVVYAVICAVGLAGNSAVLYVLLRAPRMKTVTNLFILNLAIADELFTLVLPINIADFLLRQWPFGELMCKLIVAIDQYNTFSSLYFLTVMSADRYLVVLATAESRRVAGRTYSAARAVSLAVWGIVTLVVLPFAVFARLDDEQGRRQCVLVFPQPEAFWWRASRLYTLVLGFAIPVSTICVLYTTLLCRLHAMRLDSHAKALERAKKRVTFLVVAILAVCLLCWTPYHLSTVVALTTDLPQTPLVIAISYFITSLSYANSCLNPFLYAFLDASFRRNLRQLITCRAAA
# OX1R antag-1: OX1R (HCRTR1) antagonists, primary screen, fluorescence, CHO/OX1R cells, Fluo-8 calcium, orexin A; Orexin/Hypocretin receptor type 1 (Homo sapiens), O43613; AID 434989, 2010; actives 0.43% (n = 330,000); inhibition, % at 5 µM; Fluo-8 calcium fluorescence;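 active = inhibition above its plate's threshold, mean inhibition of all tested compounds on the plate plus 3 SD, cut at about 37% in these data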;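 note: 0% = orexin A challenge wells and 100% = SB-334867-A antagonist wells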
# TAAR1 agonist: human TAAR1 agonists, primary screen, Fluo-8 calcium fluorescence, CHO RD-HGA16 cells | activation, % at 3 µM | Trace amine-associated receptor 1 (Homo sapiens), Q96RJ0 | actives 0.99% (n = 360,000) | vehicle wells 0%, saturating PEA agonist 100%;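 active = activation above the mean activation of all test compounds in the run plus 3 SD, cut at about 38% in these data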
#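 Assay system: CHO-derived RD-HGA16 cells with stable Gα16 and human TAAR1; timing: 17-24 h seeding, 75 min 37 °C dye, 30 min RT; read-out: % activation from peak over basal fluorescence ratio, DMSO-to-PEA scaled; measured by: kinetic Fluo-8 calcium fluorescence; benchmarks: low control DMSO, high control PEA (EC100); doses: 3 µM single concentration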
# OX1R antag-2: antagonists of human orexin 1 receptor (OX1R); OX1R-expressing cells, FRET antagonist read-out; inhibition, % at 6.6 µM; actives 1.8% (n = 330,000); in the data active = inhibition mostly above about 38%, no sharp cut-off; inactive = mostly below about 40%;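 note: 0% = agonist challenge alone and 100% = reference antagonist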
# Numbers without * were called inactive; . = no result shown.
SMILES,CHO parental Ca,TAAR1 antagonist,GPR7 antagonist,OX1R antag-1,TAAR1 agonist,OX1R antag-2
COc1ccc(C(=O)NCC2CCN(C(=O)C(=O)c3cccs3)CC2)cc1,.,-1,.,.,1,.
COc1ccc(S(=O)(=O)N2CCOc3ccccc32)cc1,-1,17,20,-9,0,-4
Oc1ccc(Cl)cc1Nc1nc(NCC2CCCO2)c2ccccc2n1 (stereo unspecified),-9,57*,.,-6,18,7
Cc1ccccc1OCC(=O)Nc1ccc(N2CCN(C(=O)c3ccco3)CC2)cc1,-5,60*,0,2,16,11
CCOC(=O)c1nn(-c2sc(C(=O)OC)c(C)c2C(=O)OC)cc1O,-4,5,19*,-5,12,4
O=C(CS(=O)c1ccccc1[N+](=O)[O-])Oc1ccc(Br)cc1 (stereo unspecified),-22,9,-15,-14,3,94
O=C(Nc1ccccc1-c1nnn(CC(=O)N2CCOCC2)n1)c1ccccc1F,-8,7,-4,-5,7,26
Cc1cc(C(=O)CSc2nc3ccccc3c(=O)[nH]2)c(C)n1CC1CCCO1 (stereo unspecified),60*,27,-5,25,7,31
COCc1[nH]nc2c1C(c1ccc(Br)cc1)N(Cc1ccccc1)C2=O (stereo unspecified),.,-22,.,.,-2,.
O=C(NCCc1ccncc1)Nc1ccc(Cl)cc1,-8,-20,-3,-17,11,18
Cc1sc(NC(=O)c2ccc(Cl)s2)c(C(N)=O)c1C,-30,-33,1,-6,12,47*
Cc1csc(NC(=O)c2cc([N+](=O)[O-])cc([N+](=O)[O-])c2)n1,3,0,-4,-22,7,64*
Cc1nc2ccccc2nc1SCC(=O)c1ccccc1,52*,13,-5,17,3,39
Cc1cccc(NC(=O)NCc2cccnc2)c1C,-9,-11,-12,-10,0,29
Cc1ccnc2nc(C(=O)OCC(=O)N(C)C3CCCCC3)nn12,.,-31,.,.,3,.
C=CCc1cc(/C=C2/NC(=O)NC2=O)cc(OCC)c1O,-8,0,3,-20,10,13
OC[C@@H]1CN(Cc2ccc(-c3ccccc3)cc2)C[C@H](n2cnc3c(NCc4ccncc4)ncnc32)O1,.,34,.,.,19,.
C=CS(=O)(=O)N(C(=C)C(=O)OC)S(C)(=O)=O,.,-9,.,.,13,.
Cc1cc(CNC(=O)Cc2c(F)cccc2Cl)nn1C,-6,.,19*,2,.,-2
CC1=NC(C)(C)Cc2ccccc21,-7,-3,-7,-14,3,12
COc1cc(N(C)C)ccc1[C@]1(O)C(=O)N(C)c2ccc(Br)cc21,.,0,.,.,3,.
CCCOc1nc2c(c(=O)n(C)c(=O)n2C)n1Cc1cccc2ccccc12,39*,12,-9,68*,25,15
COc1ccc(C(=O)Nc2ccc(C3CC3(Cl)Cl)cc2)cc1 (stereo unspecified),37*,-10,-8,10,4,39
CC1CC(C)CN(C(=O)CSc2nc(Cc3cccs3)nc3ccccc23)C1 (stereo unspecified),-23,50*,-28,-5,5,22
COc1ccc(C2CCCCCN2C(=O)C2CCN(S(=O)(=O)c3ccc(C)cc3)CC2)cc1 (stereo unspecified),.,-7,.,.,1,.
SMILES,CHO parental Ca,TAAR1 antagonist,GPR7 antagonist,OX1R antag-1,TAAR1 agonist,OX1R antag-2
Cc1cc(NC(=O)Nc2ccccc2F)ccc1Br,26,66*,2,13,14,41
CCc1ccc(C(O)c2ncc(-c3cccc(F)c3)[nH]2)cc1 (stereo unspecified),.,10,.,.,2,.
CN1CCN(c2ccc3sc(-n4ccc5ccccc54)nc3c2)CC1,.,16,.,.,8,.
COC(=O)[C@]12C[C@H](CC(=O)N3CCCCC3)C(=O)N(Cc3ccccc3)C1=C[C@H](C1CCCC1)O[C@@H]2C,.,-4,.,.,2,.
CCOC(=O)c1c(NC(=O)CSc2nc3cc(Cl)ccc3s2)sc(C(C)=O)c1C,-7,-15,7,-13,-1,6
C=CCNc1ncnc2c1ncn2[C@H]1CN(Cc2ccccc2)C[C@@H](CO)O1,.,-22,.,.,1,.
O=C(COc1ccccc1)Nc1ccc(S(=O)(=O)N2CCCC2)cc1,-2,-12,17*,-1,3,7
Cc1ccc(OCC(=O)NNC(=O)c2cc3ccccc3o2)cc1C,49*,-2,-18,-5,2,6
O=S1(=O)CCOC[C@H](CC2CCCCC2)N1Cc1ccccc1,-20,3,-6,-22,12,27
O=C(/C=C/c1ccc([N+](=O)[O-])s1)N1CCCCC1,-25,-1,-17,-31,1,74*
COC(=O)C1=C(C)N(Cc2ccc(Cl)cc2)C(=S)NC1c1ccc(Cl)cc1 (stereo unspecified),.,15,.,.,2,.
O=C(Nc1cc(Cl)ccc1-n1cncn1)c1ccc([N+](=O)[O-])o1,-9,-20,.,-24,3,48*
O=[N+]([O-])c1ccc(C2=CSC3=NCCN23)cc1,6,-13,.,0,0,47*
C[C@H]1Cn2cnc(C(=O)Nc3ccc(CNC(=O)OC(C)(C)C)cc3)c2C(=O)N1,.,13,.,.,6,.
CCOc1ccc2c(c1)C(C)=CC(C)(C)N2S(=O)(=O)c1ccc(F)cc1,-12,-7,-18,-11,-1,23
Cc1ccc(Nc2nc(N)nc(CN3CCCCCC3)n2)c(C)c1,-16,2,20*,-20,6,4
COC(=O)[C@]12C[C@H](CC(=O)N3CCC(c4ccccc4)CC3)C(=O)N(Cc3ccc4c(c3)OCO4)C1=C[C@H](C(C)(C)C)O[C@@H]2C,.,-35,.,.,-2,.
Oc1ccccc1-c1nnc(COc2ccccc2)o1,-12,9,5,0,1,3
CS(=O)(=O)Nc1cc2c3c(c1)CCC(=O)N3CCC2,0,-12,-11,-81,3,-1
Cc1ccc(CNC(=O)CN(C)S(=O)(=O)c2cccc3nsnc23)cc1,-21,-21,-1,-19,13,71*
